Compound activity (PubChem)
mABHD4 FP: inhibitors of mouse ABHD4; inhibition, % at 8.92 µM; AID 720543; actives 0.54% (n = 370,000); purified mABHD4, FP-Rh probe fluorescence polarization; Q8VD66;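 active = inhibition exceeding the mean over every tested compound plus 3 SD, cut at about 30% in these data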;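 note: 0% = plate median of compound wells and 100% = S159A mutant with DMSO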
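Assay system: Wild-type mouse ABHD4 protein | Medium: HEPES pH 7.0 buffer, 150 mM NaCl, 0.01% Pluronic F-127 | Incubation: Enzyme–compound pre-incubation 45 min, then probe 60 min, both 25 °C | Technique: Fluorescence polarization with parallel and perpendicular emission, 525/598 nm | Evaluation: % inhibition of FP-Rh probe binding versus controls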
HTRA1 inhibitor: HTRA1 (human) protease inhibition. recombinant HTRA1, FP-rhodamine activity-based probe, fluorescence polarization. actives 0.5% (n = 340,000). inhibition, % at 5.96 µM. Q92743. AID 504803; in the data active = inhibition above about 36%;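 note: 0% = enzyme with DMSO and 100% = wells lacking enzyme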
SIAE inh: inhibitors of human sialic acid acetylesterase SIAE; Q9HAT2; SIAE FP-Rh probe binding, fluorescence polarization; inhibition, % at 9.66 µM; actives 0.69% (n = 370,000); AID 1053197;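 active = inhibition above a cutoff: mean of compounds within the control limits plus 3 SD of those, cut at about 17% in these data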;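 note: 0% = plate median of compound wells and 100% = probe without SIAE protein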
Target sequence (Q9HAT2 whole entry, looked up): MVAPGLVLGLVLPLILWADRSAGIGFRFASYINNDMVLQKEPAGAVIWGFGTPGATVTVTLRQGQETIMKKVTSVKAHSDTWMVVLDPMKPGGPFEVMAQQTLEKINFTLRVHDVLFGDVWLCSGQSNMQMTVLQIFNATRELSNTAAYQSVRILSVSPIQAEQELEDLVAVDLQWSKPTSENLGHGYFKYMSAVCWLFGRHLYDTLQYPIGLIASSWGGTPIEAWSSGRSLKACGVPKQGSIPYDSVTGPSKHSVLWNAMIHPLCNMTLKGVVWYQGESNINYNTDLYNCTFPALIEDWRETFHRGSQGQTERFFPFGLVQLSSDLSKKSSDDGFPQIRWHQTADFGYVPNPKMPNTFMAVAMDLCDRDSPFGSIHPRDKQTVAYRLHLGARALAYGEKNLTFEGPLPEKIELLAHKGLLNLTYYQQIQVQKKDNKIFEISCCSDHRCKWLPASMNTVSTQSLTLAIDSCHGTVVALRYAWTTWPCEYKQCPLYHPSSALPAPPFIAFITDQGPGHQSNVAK
TCR-CD3 inh: human TCR-CD3 binding inhibition | TAMRA-labeled TCR probe fluorescence, biochemical | inhibition, % at 9.4 µM | actives 0.37% (n = 360,000); in the data active = inhibition above about 19%;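 note: recombinant mutant TCR 2C K166C tagged with TAMRA read by polarization; 0% = receptor in buffer alone and 100% = receptor with positive control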
ARNT-TACC3 inh: disrupts binding between human ARNT and TACC3 | inhibition, % at 9.99 µM | AlphaScreen His-ARNT PAS-B/GST-TACC3 binding, luminescence; TACC3 fragment carries E629A point mutation | actives 0.66% (n = 390,000);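 active = mean inhibition of replicates at least 50% and at least half of replicates each reaching 50%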;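 note: 0% = complete ARNT plus TACC3 wells and 100% = ARNT alone without TACC3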
HTRA1 conf: HTRA1 (human) inhibition, confirmation | shares compounds with HTRA1 inhibitor | recombinant HTRA1, FP-rhodamine activity-based probe, fluorescence polarization | inhibition, % at 5.96 µM | actives 66% (n = 1,600);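 active = mean inhibition over three repeats above a set limit taken from the earlier primary screen, cut at about 37% in these data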;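 note: 0% = HTRA1 with DMSO and 100% = wells lacking HTRA1; inhibitors block probe binding so polarization drops and inhibition rises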
Numbers without * were called inactive. An excerpt weighted towards active compounds, which were near 1.8% of everything screened.

Screening COc1ccc(C(=O)Nc2ccc3c(c2)OCCO3)c(OC)c1 returned mABHD4 FP -6.0, HTRA1 inhibitor -1.4, SIAE inh 6.4 and TCR-CD3 inh -4.8.
For Oc1c(CN2CCCCC2)cc(COCc2ccccc2)c2cccnc12 the results were mABHD4 FP 13.9, HTRA1 inhibitor 64.5*, SIAE inh -2.9, TCR-CD3 inh -5.8, ARNT-TACC3 inh 62.5* and HTRA1 conf 72.4*.
CN(C)c1ccc(N=Nc2ccccc2C(=O)OCC(=O)NC2CCCC2)cc1 was read as mABHD4 FP 17.8, HTRA1 inhibitor 23.0, SIAE inh 5.7 and TCR-CD3 inh 1.8.
For Oc1c(N=Nc2ccc(F)cc2)ccc2ccccc12 the results were mABHD4 FP 12.0, HTRA1 inhibitor 6.4, SIAE inh 5.9, TCR-CD3 inh -9.2 and ARNT-TACC3 inh 6.4.
For O=[N+]([O-])c1cc2c(cc1C=Nc1ccccc1)OCO2 the results were HTRA1 inhibitor 51.0*, ARNT-TACC3 inh 3.1 and HTRA1 conf 4.4.
CCCn1c(CNc2ccccc2O)nc2ccccc21 was read as mABHD4 FP 26.8, HTRA1 inhibitor 44.2*, SIAE inh 6.2, TCR-CD3 inh -4.6, ARNT-TACC3 inh 42.2 and HTRA1 conf 59.3*.
Cn1c(/C=N/Nc2nc3ccccc3[nH]2)nc2ccccc21 was read as mABHD4 FP 26.7, HTRA1 inhibitor 36.5*, SIAE inh -3.8, TCR-CD3 inh -9.0 and HTRA1 conf 44.3*.
For C[C@@H]1CN([C@@H](C)CO)C(=O)c2cc(NS(=O)(=O)c3ccc(Cl)cc3)ccc2O[C@@H]1CN(C)S(=O)(=O)c1cn(C)cn1 the results were ARNT-TACC3 inh -7.3.
`Cc1nnc(-c2ccccc2)nc1N1CCOCC1` gave mABHD4 FP -11.9, HTRA1 inhibitor 4.0, SIAE inh -0.3, TCR-CD3 inh -3.3 and ARNT-TACC3 inh 1.5.
N=c1c(C(=O)NCc2ccco2)cc2c(=O)n3ccccc3nc2n1CCc1ccccc1 was read as mABHD4 FP 4.7, HTRA1 inhibitor -19.4, SIAE inh -4.8, TCR-CD3 inh 9.0 and ARNT-TACC3 inh 35.1.
Screening CN(C)c1ccc(NC(=O)CSCc2nc3c(nnn3Cc3ccc(F)cc3)c(=O)[nH]2)cc1 returned HTRA1 inhibitor 37.9*, ARNT-TACC3 inh -3.5 and HTRA1 conf 2.5.
`Cc1cc(N(CCO)CCO)ccc1C(c1ccc(N(CCO)CCO)cc1C)c1ccccc1Cl` gave mABHD4 FP 16.4, HTRA1 inhibitor 41.2*, SIAE inh 9.6, TCR-CD3 inh 5.8, ARNT-TACC3 inh 7.4 and HTRA1 conf 29.9.
For O=C(Nc1ccc(Nc2ccccc2)cc1)c1ccco1 the results were mABHD4 FP 11.9, HTRA1 inhibitor 38.4*, SIAE inh 5.9, TCR-CD3 inh -4.2, ARNT-TACC3 inh 13.9 and HTRA1 conf 33.9.
Screening Cc1ccc(-c2nnc(NCc3ccccc3)c3ccccc23)cc1 returned mABHD4 FP -37.6, HTRA1 inhibitor -7.3, SIAE inh -0.8, TCR-CD3 inh -3.0 and ARNT-TACC3 inh -1.4.
Cc1nc2ccc(-c3nc4ccc(N)cc4[nH]3)cc2[nH]1 was read as mABHD4 FP 7.9, HTRA1 inhibitor 6.0, SIAE inh 6.1, TCR-CD3 inh -12.9 and ARNT-TACC3 inh 3.2.
For CN(C)c1ccc(NC(=O)Cn2cc3c(n2)CCCC3)cc1 the results were mABHD4 FP 4.9, HTRA1 inhibitor 43.7*, SIAE inh 3.4, TCR-CD3 inh -9.4, ARNT-TACC3 inh 19.7 and HTRA1 conf 59.4*.
Screening O=C(N/N=C\c1ccc([N+](=O)[O-])s1)c1cncc(Br)c1 returned mABHD4 FP 1.8, HTRA1 inhibitor 56.2*, SIAE inh -6.3, TCR-CD3 inh -2.4, ARNT-TACC3 inh 30.5 and HTRA1 conf 52.0*.
`Oc1ccc(/C=N/N2CCN(C3c4ccccc4-c4ccccc43)CC2)cc1O` gave mABHD4 FP 29.2, HTRA1 inhibitor 37.6*, SIAE inh 4.5, TCR-CD3 inh 13.1, ARNT-TACC3 inh 5.5 and HTRA1 conf active.
`COC(=O)c1ccc(Sc2ccc(C)cc2)c(N)c1` gave mABHD4 FP 5.1, HTRA1 inhibitor -11.9, SIAE inh 5.3, TCR-CD3 inh 1.7 and ARNT-TACC3 inh -2.4.
`Cc1cc(N=Nc2ccccc2)c(NCC(O)C(O)C(O)CO)cc1C` (stereo unspecified) gave mABHD4 FP 13.9, HTRA1 inhibitor 44.8*, SIAE inh 3.9, TCR-CD3 inh -7.5, ARNT-TACC3 inh 6.8 and HTRA1 conf 38.5*.
`COc1ccc(S(=O)(=O)N(C(=O)C(C)C)c2ccc3oc(=O)sc3c2)cc1` gave mABHD4 FP -27.2, HTRA1 inhibitor 20.9, SIAE inh -41.2, TCR-CD3 inh -9.3 and ARNT-TACC3 inh 16.3.
For COc1cc(O)c2c(c1)OC(C)(C)CC2=O the results were mABHD4 FP -5.7, HTRA1 inhibitor 3.2, SIAE inh 0.1, TCR-CD3 inh 5.3 and ARNT-TACC3 inh -13.7.
For O=C(C[C@@H]1C[C@@H]2c3cc(NC(=O)Nc4ccccc4F)ccc3O[C@@H]2[C@H](CO)O1)NCc1ccccn1 the results were ARNT-TACC3 inh -9.3.
CCOC(=O)C1Nc2ccc(OC(F)(F)F)cc2C2C=CCC12 (stereo unspecified) was read as mABHD4 FP 11.3, HTRA1 inhibitor 57.8*, SIAE inh 6.2, TCR-CD3 inh -0.9, ARNT-TACC3 inh -2.6 and HTRA1 conf 55.3*.
`Cc1cc2cc(CNC(=S)Nc3ccc(OC(F)F)cc3)ccc2n1C` gave mABHD4 FP 13.5, HTRA1 inhibitor 52.5*, SIAE inh 4.3, TCR-CD3 inh 14.4, ARNT-TACC3 inh 24.7 and HTRA1 conf 4.8.
`CC(=O)N(C)C[C@H]1Oc2ncc(-c3ccc(C#N)cc3)cc2C(=O)N([C@@H](C)CO)C[C@@H]1C` gave ARNT-TACC3 inh -7.0.
Screening COc1cc(CNc2ccc(N3CCCCC3)cc2)ccc1OCC(=O)NC(C)(C)C returned mABHD4 FP 26.6, HTRA1 inhibitor 40.9*, SIAE inh 7.0, TCR-CD3 inh 0.5, ARNT-TACC3 inh 3.2 and HTRA1 conf 8.2.
Screening CCOC(=O)c1cnc2nc(Cc3ccccc3)[nH]n2c1=O returned mABHD4 FP 2.1, HTRA1 inhibitor 0.0, SIAE inh 0.8, TCR-CD3 inh -1.1 and ARNT-TACC3 inh -1.0.
`CC(C)Nc1nc(-c2ccccc2)nnc1-c1ccccc1` gave mABHD4 FP -5.6, HTRA1 inhibitor -3.5, SIAE inh 0.3, TCR-CD3 inh 4.0 and ARNT-TACC3 inh -10.0.
`Cc1ccc(C(=O)N2NC(c3ccc(F)cc3)C3C(=O)N(c4ccc(C)cc4)C(=O)C32)cc1` (stereo unspecified) gave mABHD4 FP 0.9, HTRA1 inhibitor -11.7, SIAE inh 1.9, TCR-CD3 inh 0.7 and ARNT-TACC3 inh -3.4.
